Measured values: the EternaBench riboswitch data

Test system: MS2 coat protein
Experiment: apparent Kd, MS2 coat protein; higher = weaker binding; RNA-MaP array; FMN 200 µM where present
Outline: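 Designs were transcribed by stalled E. coli RNA polymerase on Illumina sequencing-chip clusters. They were titrated with SNAP-549-labelled MS2 coat protein from 0.7 or 1.5 nM, doubling to 3 µM, without and then with constant ligand. Buffer: 100 mM Tris-HCl pH 7.5, 80 mM KCl, 4 mM MgCl2, BSA, DTT, yeast tRNA, Tween-20. Green signal was normalised to red-channel RNA signal and control-cluster median Fmax. Apparent Kd is the median of filtered per-cluster binding-curve fits.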

[1] = designed as: OFF switch for flavin mononucleotide, no ligand
[2] = ligand present: flavin mononucleotide, designed as: OFF switch for flavin mononucleotide
[3] = designed as: ON switch for flavin mononucleotide, no ligand
[4] = ligand present: flavin mononucleotide, designed as: ON switch for flavin mononucleotide

In the case of “UCCGUACUAGGAUAUACAGCAAAAUCAAACAAAUUCCUCAAACAUGAGGAUCACCCAUGUAGAAGGAGUACCAA”, the “apparent Kd” value [1] is reported as 17.4 nM and the “apparent Kd” value [2] is reported as 14.7 nM.

“GCAGCUAAUGCAGGAUAUCAGCACGUGUAGUGCUGAGAAGGGCACAUGAGGAUCACCCAUGUGAUCAAUUAAUAUUAAUGCUGC” was tested, and the “apparent Kd” value [1] was 24.9 nM and the “apparent Kd” value [2] was 152 nM.

For “CAUGGACGGUUAGGAUAUGACCUUUAAUGAAAGUCAGAAGGGAUCGCACAUGAGGAUCACCCAUGUCGCAGACUCGGGCGACUU”, the “apparent Kd” value [1] was 14.9 nM and the “apparent Kd” value [2] was 21.1 nM.

For “UGAUCGAGAGAUCUUAGAUUCUGGUAGGAUAUACAUUAUAUAAGAUAUACAUGAGGAUCACCCAUGUAGAAGGACUAGAGUCUA”, the “apparent Kd” value [1] was 6.47 nM and the “apparent Kd” value [2] was 7.39 nM.

For “ACAAGAUCAGGAUAUACAUGAGGAUCACCCAUGUAUAUCCAAAAAGGGCCUUCUACAUGUAGAAGGGAUCUUGU”, the “apparent Kd” value [1] was 13.1 nM and the “apparent Kd” value [2] was 12.6 nM.

With “GUGUUGGUAGGAUAUCCACCGACAAACAUGAGGAUCACCCAUGUGACGCUCCCUUGUCUUGGAGAAGGGCCGGCAU” the “apparent Kd” value [1] was 50.4 nM and the “apparent Kd” value [2] was 49.1 nM.

With “AAAAAGUCAGGAUAUAGCAAAGGUCACGAAAGUGACAAAGGCUAGAAGGGACAUGAGGAUCACCCAUGUAAAAA” the “apparent Kd” value [1] was 31 nM and the “apparent Kd” value [2] was 39.1 nM.

In the case of “CGGUGGUCAGGAUAUACGAACAUGUCGCCAGAUGUCAUGGUACAUGAGGAUCACCCAUGUAGAAGGGAGUAGGU”, the “apparent Kd” value [1] is reported as 181 nM and the “apparent Kd” value [2] is reported as 171 nM.

With “GUAUAUCACUAAGGAUAUCUGUAUUUUGUUGAAACAUGAGGAUCACCCAUGUUCAUGAAAUUAUAGGAGAAGGUAGAGAUAUAC” the “apparent Kd” value [3] was 4.96 nM and the “apparent Kd” value [4] was 4.57 nM.

“GCACAUGAGGAUCACCCAUGUGGUCCAGAAGGCCAGAGGACUUGCUUUUAGCAAGUCCUUCAAAUGGAGGAUAUGGAGGGUUCU” was tested, and the “apparent Kd” value [3] was 237 nM and the “apparent Kd” value [4] was 42 nM.

For “AUAGUGCCCGAGAAGGACGUACCACAUGUUGAUCACCGAUAUAAGGAACGUAGGAUAUUGGACAUGAGGAUCACCCAUGUGGAU”, the “apparent Kd” value [3] was 87.5 nM and the “apparent Kd” value [4] was 162 nM.

With “AUCAGCUCGUCAGGAUAUACGUCACUGCGUCAGAAGUGUGGUAAGAUCACAUGAGGAUCACCCAUGUAGAAGGGACGAGCUGAU” the “apparent Kd” value [1] was 23.4 nM and the “apparent Kd” value [2] was 253 nM.

In the case of “CAUUAAUUGAUUAUUGAAUAUUUACAGGAUAUGUAACAUGAGGAUCACCCAUGUAAACAUGGAUUACAGAAGGGUAUUUAUAGA”, the “apparent Kd” value [1] is reported as 37 nM and the “apparent Kd” value [2] is reported as 26.1 nM.

For “AAAAAGUCAGGAUAUUCGGAAGGGAAAGCGCAAACCCAACCGAAGAAGGGACAUGAGGAUCACCCAUGUAAAAA”, the “apparent Kd” value [1] was 26.7 nM and the “apparent Kd” value [2] was 39 nM.

For “AUUUUUAAGGUAGGAUAUAGUAUAAUGGUUUAAUUAGAAGGAUCUCACAUGAGGAUCACCCAUGUAAUAGGAUUACCCAUGUAU”, the “apparent Kd” value [1] was 38.8 nM and the “apparent Kd” value [2] was 26.8 nM.

In the case of “AGAUCACAUGAGGAUCACCCAUGUGAGGAUAUGGACUGAAGAGCUUCGGCUCUUCAGUCCAGAAGGCACUAUGA”, the “apparent Kd” value [1] is reported as 27.3 nM and the “apparent Kd” value [2] is reported as 35 nM.

In the case of “AUGACUCUAGGAUAUUAGCGGGCCUACAUGAGGAUCACCCAUGUCGUGUCGCGGGUAUGCUGAGAAGGAGAGCACA”, the “apparent Kd” value [1] is reported as 14.2 nM and the “apparent Kd” value [2] is reported as 17.9 nM.

For “CUGUGACGGUGCGCAAGUGGACGGAGAAGGGACACAUGAGGAUCACCCAUGUGGGCCUGCUAUUGUCAGGAUAUCCGUUCGUAC”, the “apparent Kd” value [1] was 6.26 nM and the “apparent Kd” value [2] was 6.62 nM.

With “GGGUACGUUUCGUAGCAGUGUCAUCGAGAAGGCCCUGACAUGAGGAUCACCCAUGUUGUUACAUGGGAGGAUAUCGAUGAUUUU” the “apparent Kd” value [3] was 19.1 nM and the “apparent Kd” value [4] was 6.06 nM.

In the case of “ACAUGAGGAUCACCCAUGUAUACAUAGGAUAUUGGUGAUCAGGGAUGUUUUACAGGAUAUGUCUGCGAGAAGGAUGCAAGUAGU”, the “apparent Kd” value [3] is reported as 238 nM and the “apparent Kd” value [4] is reported as 48.3 nM.

With “UUAAUCAUGUAGAAGGACGGAUAUUAAGAGAACGUAGGAUAUACAGAAGACAUGAGGAUCACCCAUGUGAACAUGGUACAUAGG” the “apparent Kd” value [1] was 241 nM and the “apparent Kd” value [2] was 62.5 nM.

With “AAAAAGUCAGGAUAUGCGAAGGCGUCUGAUAGACGAGGCUAGCAGAAGGGACAUGAGGAUCACCCAUGUAAAGA” the “apparent Kd” value [1] was 27.2 nM and the “apparent Kd” value [2] was 55.1 nM.

In the case of “GUAGCAUACCGAGGAUAUUCACAUAAUAAAUAAACAUGAGGAUCACCCAUGUGGCGAAAGCCUAGGGAGAAGGCGGAAUGCUAC”, the “apparent Kd” value [3] is reported as 76 nM and the “apparent Kd” value [4] is reported as 18.7 nM.

With “AAAGGACGAUUAGGAUAUUCGGUUCAAGGUAAAGAAGAAGGAAUCGUUCCAUACUUAACAUGAGGAUCACCCAUGUGGGUCUAG” the “apparent Kd” value [1] was 34.9 nM and the “apparent Kd” value [2] was 29.5 nM.

With “AAGUCAGCAGGAUAUGCGAUGUUGGGCUAGGUAGCUUGACCACAUGAGGAUCACCCAUGUAGAAGGGCUGGCUA” the “apparent Kd” value [1] was 17.4 nM and the “apparent Kd” value [2] was 14 nM.

With “GGAUAUAUGAAGGGCGAACGCGCACAUGAGGAUCACCCAUGUAGAAGGCGGUCCGCAACGCGGAUCGAGGAUAUAUAGUAUACG” the “apparent Kd” value [1] was 19.1 nM and the “apparent Kd” value [2] was 17.3 nM.

For “AUUGACUGAGGAUAUUGUACUGCUGACAUGAGGAUCACCCAUGUAUGCUAACUCGGCCGUCGAGAAGGCAGUAAUG”, the “apparent Kd” value [1] was 39 nM and the “apparent Kd” value [2] was 27.3 nM.

In the case of “GUCAGCUCGUGAGGAUAUACCACACUGCUUCGGCAGUGUAUUAAGAUCACAUGAGGAUCACCCAUGUAGAAGGCACGAGCUGAU”, the “apparent Kd” value [1] is reported as 6.32 nM and the “apparent Kd” value [2] is reported as 34.2 nM.

“GCGCUAAAACAGAAGGCCAAAUACAUGAGGAUCACCCAUGUCGAAUCAUGGAGGAUAUGUUAUUAAUUACUCGCAGAUGAGCGC” was tested, and the “apparent Kd” value [3] was 104 nM and the “apparent Kd” value [4] was 11.8 nM.

In the case of “CCUUUACAUGAGGAUCACCCAUGUCAGGAUAUCCUGUUGUGUUGUCUCGGGCGACACAUGAGCCAGGAGAAGGGACGAAGGGAA”, the “apparent Kd” value [1] is reported as 41.7 nM and the “apparent Kd” value [2] is reported as 68.1 nM.

“UAUUAUAGCAGUGUAUUAAGAUCACAUGAGGAUCACCCAUGUAGAAGGUAUAAGCAAUAUGCUAAUAAGGAUAUACAACACUGC” was tested, and the “apparent Kd” value [1] was 8.13 nM and the “apparent Kd” value [2] was 27.5 nM.

For “ACGUGACGGAGCGCGAGUGGACGGAGAAGGCAGACAUGAGGAUCACCCAUGUGAGCCUGCUAUUCUGAGGAUAUCCGUCCGCAC”, the “apparent Kd” value [1] was 32.5 nM and the “apparent Kd” value [2] was 203 nM.

In the case of “UAAACACCCUCAUGUGCCUGAGGACAUGAGGAUCACCCAUGUAAGGAUAUAGCCAUUAAAUCUAACUAGAAGGUAUAGGACAUC”, the “apparent Kd” value [1] is reported as 925 nM and the “apparent Kd” value [2] is reported as 540 nM.

For “GCACAUGAUACAGGAUAUGUAUUGGAAUAUAUAAUGAAUUAGAUGAAAUUGACAGAAGGGUAGACAUGAGGAUCACCCAUGUGC”, the “apparent Kd” value [1] was 324 nM and the “apparent Kd” value [2] was 186 nM.

“AAAAAAAAAACUCAGGAUAUAGAUAAUUGAACAUGAGGAUCACCCAUGUAGUGAAAAAAAAAAAAUUAGAAGGGAGGAAAAAAAAA” was tested, and the “apparent Kd” value [3] was 67.8 nM and the “apparent Kd” value [4] was 58.8 nM.

For “CCAUAAAAGAUCCAAUUUUACAACAUGAGGAUCACCCAUGUGCAGGAUAUCGUGAAAGUAAAAUACGAGAAGGGCAAGAACUGC”, the “apparent Kd” value [1] was 265 nM and the “apparent Kd” value [2] was 246 nM.
